{"source": "ChEMBL document CHEMBL1212900", "about": "“Falcipain inhibitors: optimization studies of the 2-pyrimidinecarbonitrile lead series” (J Med Chem, 2010)", "data": [{"experiment": "Inhibition of Plasmodium falciparum falcipain-3 expressed in Escherichia coli", "procedure,_shortened": "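Refolded recombinant enzyme from E. coli, 2 nM, in 100 mM sodium acetate pH 5.5 with 500 μM CHAPS and 10 mM DTT, DMSO up to 1%. H-D-Val-Leu-Arg-AFC at 150 μM final. Reaction started by enzyme addition; fluorescence monitored 1 h at room temperature. IC50 derived from percent activity plotted against inhibitor concentration.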", "units": {"IC50": "nM"}, "values": [{"compound": "CC(C)CN(NC(=O)Cc1c(Cl)cccc1Cl)c1nc(C#N)ncc1Br", "IC50": 66}, {"compound": "Cc1cc(C)c(CC(=O)NN(CC(C)C)c2nc(C#N)ncc2Br)c(C)c1", "IC50": 21}, {"compound": "CC(C)CN(NC(=O)C(C)(C)c1ccccc1)c1nc(C#N)ncc1Br", "IC50": 60}, {"compound": "CC(C)CN(NC(=O)C(C)(C)c1ccc(Cl)cc1)c1nc(C#N)ncc1Br", "IC50": 18}, {"compound": "COc1ccc(C(C)(C)C(=O)NN(CC(C)C)c2nc(C#N)ncc2Br)cc1", "IC50": 34}, {"compound": "CC(C)CN(NC(=O)C1(c2ccccc2)CC1)c1nc(C#N)ncc1Br", "IC50": 102}, {"compound": "CC(C)CN(NC(=O)C1(c2ccc(Cl)cc2)CC1)c1nc(C#N)ncc1Br", "IC50": 69}, {"compound": "CC(C)CN(NC(=O)C1(c2ccc(Cl)cc2)CCC1)c1nc(C#N)ncc1Br", "IC50": 216}, {"compound": "CC(C)CN(NC(=O)C1(c2ccccc2)CCCC1)c1nc(C#N)ncc1Br", "IC50": 137}, {"compound": "CC(C)CN(NC(=O)C1(c2ccc(Cl)cc2)CCCC1)c1nc(C#N)ncc1Br", "IC50": 184}, {"compound": "CC(C)CN(NC(=O)C1(c2ccc(Cl)cc2)CCCCC1)c1nc(C#N)ncc1Br", "IC50": 1650}, {"compound": "CC(C)CN(NC(=O)C(N)c1ccccc1)c1nc(C#N)ncc1Br", "note": "(configuration not stated)", "IC50": 34}, {"compound": "CC(C)CN(NC(=O)c1cccc(-c2ccncc2)c1)c1nc(C#N)ncc1Br", "IC50": 15}, {"compound": "CC(C)CN(NC(=O)c1cccc(-c2cncnc2)c1)c1nc(C#N)ncc1Br", "IC50": 12}, {"compound": "CC(C)CN(NC(=O)c1cncc(-c2ccccc2)c1)c1nc(C#N)ncc1Br", "IC50": 4}, {"compound": "CC(C)CN(NC(=O)c1cncc(-c2ccccc2)c1)c1nc(C#N)ncc1Cl", "IC50": 26}, {"compound": "CC(C)CN(NC(=O)c1cc(-c2ccccc2)ncn1)c1nc(C#N)ncc1Cl", "IC50": 30}, {"compound": "Cc1nc(-c2ccc(C(=O)NN(CC(C)C)c3nc(C#N)ncc3Br)cc2)cs1", "IC50": 164}, {"compound": "CC(C)CN(NC(=O)c1ccc(-n2cccn2)cc1)c1nc(C#N)ncc1Cl", "IC50": 148}, {"compound": "CC(C)CN(NC(=O)c1ccc(-n2ccc(C(F)(F)F)n2)cc1)c1nc(C#N)ncc1Cl", "IC50": 144}, {"compound": "CC(C)CN(NC(=O)c1ccc(-n2cncn2)cc1)c1nc(C#N)ncc1Br", "IC50": 52}, {"compound": "CC(C)CN(NC(=O)c1ccc(-c2ccccc2)o1)c1nc(C#N)ncc1Br", "IC50": 39}, {"compound": "Cc1nc(-c2ccccc2)sc1C(=O)NN(CC(C)C)c1nc(C#N)ncc1Br", "IC50": 999}, {"compound": "Cc1nc(-c2ccc(C(F)(F)F)cc2)sc1C(=O)NN(CC(C)C)c1nc(C#N)ncc1Cl", "IC50": 1540}, {"compound": "COc1ccc(-c2cc(C(=O)NN(CC(C)C)c3nc(C#N)ncc3Br)no2)cc1", "IC50": 692}, {"compound": "CC(C)CN(NC(=O)c1cnoc1-c1ccccc1)c1nc(C#N)ncc1Cl", "IC50": 128}, {"compound": "Cc1c(C(=O)NN(CC(C)C)c2nc(C#N)ncc2Br)noc1-c1ccccc1", "IC50": 71}, {"compound": "Cc1c(-c2ccccc2Cl)noc1C(=O)NN(CC(C)C)c1nc(C#N)ncc1Cl", "IC50": 571}, {"compound": "CC(C)CN(NC(=O)c1cc(-c2ccccc2)[nH]n1)c1nc(C#N)ncc1Br", "IC50": 352}, {"compound": "CC(C)CN(NC(=O)c1ccnn1-c1ccccc1)c1nc(C#N)ncc1Cl", "IC50": 63}, {"compound": "CC(C)CN(NC(=O)c1cc(-c2cccs2)on1)c1nc(C#N)ncc1Br", "IC50": 218}, {"compound": "CC(C)CN(NC(=O)c1cc(-c2cccs2)[nH]n1)c1nc(C#N)ncc1Cl", "IC50": 451}, {"compound": "Cc1nc(-c2ccccc2)ncc1C(=O)NN(CC(C)C)c1nc(C#N)ncc1Br", "IC50": 165}, {"compound": "CC(C)CN(NC(=O)c1ccc(-n2ccnc2)cc1)c1nc(C#N)ncc1Br", "IC50": 239}, {"compound": "C[C@H]1CCC[C@H]1N(NC(=O)OC(C)(C)C)c1nc(C#N)ncc1Br", "note": "(relative stereo)", "IC50": 407}, {"compound": "C[C@@H]1CCC[C@H]1N(NC(=O)OC(C)(C)C)c1nc(C#N)ncc1Br", "note": "(relative stereo)", "IC50": 6}]}, {"experiment": "Inhibition of Plasmodium falciparum falcipain-2 expressed in Escherichia coli", "procedure,_shortened": "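Recombinant E. coli-expressed, refolded enzyme at 0.25 nM in 100 mM sodium acetate pH 5.5, 500 μM CHAPS, 10 mM DTT, DMSO ≤1%. Substrate H-D-Val-Leu-Arg-AFC at 30 μM final. Inhibitor dilutions mixed with substrate, enzyme added last; fluorescence followed 1 h at room temperature. IC50 from percent activity versus concentration.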", "units": {"IC50": "nM"}, "values": [{"compound": "CC(C)CN(NC(=O)Cc1c(Cl)cccc1Cl)c1nc(C#N)ncc1Br", "IC50": 1}, {"compound": "Cc1cc(C)c(CC(=O)NN(CC(C)C)c2nc(C#N)ncc2Br)c(C)c1", "IC50": 1}, {"compound": "CC(C)CN(NC(=O)C(C)(C)c1ccccc1)c1nc(C#N)ncc1Br", "IC50": 18}, {"compound": "CC(C)CN(NC(=O)C(C)(C)c1ccc(Cl)cc1)c1nc(C#N)ncc1Br", "IC50": 4}, {"compound": "COc1ccc(C(C)(C)C(=O)NN(CC(C)C)c2nc(C#N)ncc2Br)cc1", "IC50": 6}, {"compound": "CC(C)CN(NC(=O)C1(c2ccccc2)CC1)c1nc(C#N)ncc1Br", "IC50": 6}, {"compound": "CC(C)CN(NC(=O)C1(c2ccc(Cl)cc2)CC1)c1nc(C#N)ncc1Br", "IC50": 15}, {"compound": "CC(C)CN(NC(=O)C1(c2ccc(Cl)cc2)CCC1)c1nc(C#N)ncc1Br", "IC50": 12}, {"compound": "CC(C)CN(NC(=O)C1(c2ccccc2)CCCC1)c1nc(C#N)ncc1Br", "IC50": 11}, {"compound": "CC(C)CN(NC(=O)C1(c2ccc(Cl)cc2)CCCC1)c1nc(C#N)ncc1Br", "IC50": 12}, {"compound": "CC(C)CN(NC(=O)C1(c2ccc(Cl)cc2)CCCCC1)c1nc(C#N)ncc1Br", "IC50": 40}, {"compound": "CC(C)CN(NC(=O)C(N)c1ccccc1)c1nc(C#N)ncc1Br", "note": "(configuration not stated)", "IC50": 7}, {"compound": "CC(C)CN(NC(=O)c1cccc(-c2ccncc2)c1)c1nc(C#N)ncc1Br", "IC50": "< 0.5"}, {"compound": "CC(C)CN(NC(=O)c1cccc(-c2cncnc2)c1)c1nc(C#N)ncc1Br", "IC50": "< 0.5"}, {"compound": "CC(C)CN(NC(=O)c1cncc(-c2ccccc2)c1)c1nc(C#N)ncc1Br", "IC50": "< 0.5"}, {"compound": "CC(C)CN(NC(=O)c1cncc(-c2ccccc2)c1)c1nc(C#N)ncc1Cl", "IC50": 0.8}, {"compound": "CC(C)CN(NC(=O)c1cc(-c2ccccc2)ncn1)c1nc(C#N)ncc1Cl", "IC50": 1}, {"compound": "Cc1nc(-c2ccc(C(=O)NN(CC(C)C)c3nc(C#N)ncc3Br)cc2)cs1", "IC50": 0.8}, {"compound": "CC(C)CN(NC(=O)c1ccc(-n2cccn2)cc1)c1nc(C#N)ncc1Cl", "IC50": 8}, {"compound": "CC(C)CN(NC(=O)c1ccc(-n2ccc(C(F)(F)F)n2)cc1)c1nc(C#N)ncc1Cl", "IC50": 2}, {"compound": "CC(C)CN(NC(=O)c1ccc(-n2cncn2)cc1)c1nc(C#N)ncc1Br", "IC50": 3}, {"compound": "CC(C)CN(NC(=O)c1ccc(-c2ccccc2)o1)c1nc(C#N)ncc1Br", "IC50": 1}, {"compound": "Cc1nc(-c2ccccc2)sc1C(=O)NN(CC(C)C)c1nc(C#N)ncc1Br", "IC50": 406}, {"compound": "Cc1nc(-c2ccc(C(F)(F)F)cc2)sc1C(=O)NN(CC(C)C)c1nc(C#N)ncc1Cl", "IC50": 12}, {"compound": "COc1ccc(-c2cc(C(=O)NN(CC(C)C)c3nc(C#N)ncc3Br)no2)cc1", "IC50": 4}, {"compound": "CC(C)CN(NC(=O)c1cnoc1-c1ccccc1)c1nc(C#N)ncc1Cl", "IC50": 8}, {"compound": "Cc1c(C(=O)NN(CC(C)C)c2nc(C#N)ncc2Br)noc1-c1ccccc1", "IC50": 20}, {"compound": "Cc1c(-c2ccccc2Cl)noc1C(=O)NN(CC(C)C)c1nc(C#N)ncc1Cl", "IC50": 100}, {"compound": "CC(C)CN(NC(=O)c1cc(-c2ccccc2)[nH]n1)c1nc(C#N)ncc1Br", "IC50": 3}, {"compound": "CC(C)CN(NC(=O)c1ccnn1-c1ccccc1)c1nc(C#N)ncc1Cl", "IC50": 7}, {"compound": "CC(C)CN(NC(=O)c1cc(-c2cccs2)on1)c1nc(C#N)ncc1Br", "IC50": 4}, {"compound": "CC(C)CN(NC(=O)c1cc(-c2cccs2)[nH]n1)c1nc(C#N)ncc1Cl", "IC50": 5}, {"compound": "Cc1nc(-c2ccccc2)ncc1C(=O)NN(CC(C)C)c1nc(C#N)ncc1Br", "IC50": 2}, {"compound": "CC(C)CN(NC(=O)c1ccc(-n2ccnc2)cc1)c1nc(C#N)ncc1Br", "IC50": 9}, {"compound": "C[C@H]1CCC[C@H]1N(NC(=O)OC(C)(C)C)c1nc(C#N)ncc1Br", "note": "(relative stereo)", "IC50": 58}, {"compound": "C[C@@H]1CCC[C@H]1N(NC(=O)OC(C)(C)C)c1nc(C#N)ncc1Br", "note": "(relative stereo)", "IC50": 3}]}]}
